Measured values as given in ChEMBL document CHEMBL4689842, “EUbOPEN Chemogenomics Library wave 1” (2021).

Tested on: U2OS
Test: Multiplex assay against U2OS
Assay type: toxicity, cell-based
Details: human
Procedure, shortened: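 Imaging took place on a CQ1 microscope at 37°C and 5% CO2 once compound had been added to live cells stained at seeding with Hoechst33342, BioTracker Green Microtubule Cytoskeleton Dye, MitoTracker Red and Annexin V Alexa Fluor 680. CellPathfinder machine-learning gating classed cells as Hoechst high-intensity objects or normal cells, classed normal cells as having healthy, pyknosed or fragmented nuclei, and classed pyknosed cells as mitotic or apoptotic. Tubulin, mitochondrial-mass and membrane-permeability phenotypes are per cents of the healthy-nucleus cells.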

[1] = 12 h, 1 µM, compound concentration 1 uM, replicate 1
[2] = 12 h, 1 µM, compound concentration 1 uM, replicate 2
[3] = 12 h, 10 µM, compound concentration 10 uM, replicate 1
[4] = 12 h, 10 µM, compound concentration 10 uM, replicate 2
[5] = 24 h, 1 µM, compound concentration 1 uM, replicate 1
[6] = 24 h, 1 µM, compound concentration 1 uM, replicate 2
[7] = 24 h, 10 µM, compound concentration 10 uM, replicate 1
[8] = 24 h, 10 µM, compound concentration 10 uM, replicate 2
[9] = 48 h, 1 µM, compound concentration 1 uM, replicate 1
[10] = 48 h, 1 µM, compound concentration 1 uM, replicate 2
[11] = 48 h, 10 µM, compound concentration 10 uM, replicate 1
[12] = 48 h, 10 µM, compound concentration 10 uM, replicate 2

## OC1(c2ccc(Cl)cc2)CCN(Cc2c[nH]c3ccccc23)CC1
[1]
  Population Apoptotic (%): 64%
  Population Fragmented Nuclei (%): 10%
  Population Healthy Nuclei (%): 80%
  Population Hoechst High Intensity Objects (%): 9%
  Population Mitochondria Different-Phenotype (%): 15%
  Population Mitotic Cells (%): 35%
  Population Normal (%): 90%
  Population Tubulin-Different-Phenotype (%): 11%
  Total Cell Count: 115
[2]
  Population Apoptotic (%): 0%
  Population Fragmented Nuclei (%): 13%
  Population Healthy Nuclei (%): 77%
  Population Hoechst High Intensity Objects (%): 10%
  Population Membrane Permeable-Phenotype (%): 3%
  Population Mitochondria Different-Phenotype (%): 13%
  Population Mitotic Cells (%): 100%
  Population Normal (%): 89%
  Population Pyknosed Nuclei (%): 9%
  Population Tubulin-Different-Phenotype (%): 9%
  Total Cell Count: 78
[3]
  Population Apoptotic (%): 52%
  Population Fragmented Nuclei (%): 15%
  Population Healthy Nuclei (%): 35%
  Population Hoechst High Intensity Objects (%): 5%
  Population Membrane Permeable-Phenotype (%): 10%
  Population Mitochondria Different-Phenotype (%): 92%
  Population Mitotic Cells (%): 47%
  Population Normal (%): 94%
  Population Pyknosed Nuclei (%): 48%
  Population Tubulin-Different-Phenotype (%): 84%
  Total Cell Count: 165
[4]
  Population Apoptotic (%): 42%
  Population Fragmented Nuclei (%): 13%
  Population Healthy Nuclei (%): 38%
  Population Hoechst High Intensity Objects (%): 3%
  Population Membrane Permeable-Phenotype (%): 4%
  Population Mitochondria Different-Phenotype (%): 95%
  Population Mitotic Cells (%): 57%
  Population Normal (%): 96%
  Population Pyknosed Nuclei (%): 47%
  Population Tubulin-Different-Phenotype (%): 60%
  Total Cell Count: 74
[5]
  Population Apoptotic (%): 50%
  Population Fragmented Nuclei (%): 7%
  Population Healthy Nuclei (%): 82%
  Population Hoechst High Intensity Objects (%): 4%
  Population Membrane Permeable-Phenotype (%): 3%
  Population Mitochondria Different-Phenotype (%): 6%
  Population Mitotic Cells (%): 50%
  Population Normal (%): 95%
  Population Pyknosed Nuclei (%): 9%
  Population Tubulin-Different-Phenotype (%): 10%
  Total Cell Count: 119
[6]
  Population Apoptotic (%): 20%
  Population Fragmented Nuclei (%): 5%
  Population Healthy Nuclei (%): 88%
  Population Hoechst High Intensity Objects (%): 8%
  Population Membrane Permeable-Phenotype (%): 4%
  Population Mitochondria Different-Phenotype (%): 13%
  Population Mitotic Cells (%): 80%
  Population Normal (%): 91%
  Population Pyknosed Nuclei (%): 6%
  Population Tubulin-Different-Phenotype (%): 8%
  Total Cell Count: 77
[7]
  Population Apoptotic (%): 61%
  Population Fragmented Nuclei (%): 20%
  Population Healthy Nuclei (%): 22%
  Population Hoechst High Intensity Objects (%): 9%
  Population Membrane Permeable-Phenotype (%): 20%
  Population Mitochondria Different-Phenotype (%): 79%
  Population Mitotic Cells (%): 38%
  Population Normal (%): 90%
  Population Pyknosed Nuclei (%): 56%
  Population Tubulin-Different-Phenotype (%): 50%
  Total Cell Count: 197
[8]
  Population Apoptotic (%): 66%
  Population Fragmented Nuclei (%): 21%
  Population Healthy Nuclei (%): 27%
  Population Hoechst High Intensity Objects (%): 5%
  Population Membrane Permeable-Phenotype (%): 5%
  Population Mitochondria Different-Phenotype (%): 94%
  Population Mitotic Cells (%): 33%
  Population Normal (%): 94%
  Population Pyknosed Nuclei (%): 51%
  Population Tubulin-Different-Phenotype (%): 52%
  Total Cell Count: 85
[9]
  Population Apoptotic (%): 23%
  Population Healthy Nuclei (%): 83%
  Population Mitochondria Different-Phenotype (%): 11%
  Population Mitotic Cells (%): 76%
  Population Pyknosed Nuclei (%): 9%
  Population Tubulin-Different-Phenotype (%): 8%
  Total Cell Count: 132
[10]
  Population Apoptotic (%): 41%
  Population Fragmented Nuclei (%): 7%
  Population Healthy Nuclei (%): 81%
  Population Hoechst High Intensity Objects (%): 3%
  Population Membrane Permeable-Phenotype (%): 3%
  Population Mitochondria Different-Phenotype (%): 17%
  Population Mitotic Cells (%): 58%
  Population Normal (%): 96%
  Population Pyknosed Nuclei (%): 11%
  Population Tubulin-Different-Phenotype (%): 16%
  Total Cell Count: 85
[11]
  Population Apoptotic (%): 79%
  Population Fragmented Nuclei (%): 37%
  Population Healthy Nuclei (%): 6%
  Population Hoechst High Intensity Objects (%): 12%
  Population Membrane Permeable-Phenotype (%): 25%
  Population Mitochondria Different-Phenotype (%): 87%
  Population Mitotic Cells (%): 20%
  Population Normal (%): 88%
  Population Pyknosed Nuclei (%): 56%
  Population Tubulin-Different-Phenotype (%): 62%
  Total Cell Count: 282
[12]
  Population Apoptotic (%): 70%
  Population Fragmented Nuclei (%): 32%
  Population Healthy Nuclei (%): 12%
  Population Hoechst High Intensity Objects (%): 8%
  Population Membrane Permeable-Phenotype (%): 75%
  Population Mitochondria Different-Phenotype (%): 75%
  Population Mitotic Cells (%): 29%
  Population Normal (%): 91%
  Population Pyknosed Nuclei (%): 54%
  Population Tubulin-Different-Phenotype (%): 50%
  Total Cell Count: 111
